In ChEMBL document CHEMBL2396586, “Discovery of non-LBD inhibitor for androgen receptor by structure-guide design” (Bioorg Med Chem Lett, 2013):

Tests used:
LNCaP = test: Cytotoxicity against human LNCAP cells assessed as cell viability after 2 days by cell counting method; type: functional, cell-based; conditions: 48 h
How it was run: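 LNCap cells were grown in RPMI1640 with 10% FBS and penicillin/streptomycin at 37 °C in 5% CO2. They were seeded at 4 × 10³ cells/well, left 24 h, then exposed to compounds for 2 days. Viability was read by CCK-8 absorbance, in triplicate.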

Androgen receptor = target: T1, Androgen receptor (Homo sapiens, UniProt P10275); test: Inhibition of androgen receptor in human LNCAP cells after 1 day by luciferase reporter gene assay; type: cell-based
T1 sequence (P10275 whole entry): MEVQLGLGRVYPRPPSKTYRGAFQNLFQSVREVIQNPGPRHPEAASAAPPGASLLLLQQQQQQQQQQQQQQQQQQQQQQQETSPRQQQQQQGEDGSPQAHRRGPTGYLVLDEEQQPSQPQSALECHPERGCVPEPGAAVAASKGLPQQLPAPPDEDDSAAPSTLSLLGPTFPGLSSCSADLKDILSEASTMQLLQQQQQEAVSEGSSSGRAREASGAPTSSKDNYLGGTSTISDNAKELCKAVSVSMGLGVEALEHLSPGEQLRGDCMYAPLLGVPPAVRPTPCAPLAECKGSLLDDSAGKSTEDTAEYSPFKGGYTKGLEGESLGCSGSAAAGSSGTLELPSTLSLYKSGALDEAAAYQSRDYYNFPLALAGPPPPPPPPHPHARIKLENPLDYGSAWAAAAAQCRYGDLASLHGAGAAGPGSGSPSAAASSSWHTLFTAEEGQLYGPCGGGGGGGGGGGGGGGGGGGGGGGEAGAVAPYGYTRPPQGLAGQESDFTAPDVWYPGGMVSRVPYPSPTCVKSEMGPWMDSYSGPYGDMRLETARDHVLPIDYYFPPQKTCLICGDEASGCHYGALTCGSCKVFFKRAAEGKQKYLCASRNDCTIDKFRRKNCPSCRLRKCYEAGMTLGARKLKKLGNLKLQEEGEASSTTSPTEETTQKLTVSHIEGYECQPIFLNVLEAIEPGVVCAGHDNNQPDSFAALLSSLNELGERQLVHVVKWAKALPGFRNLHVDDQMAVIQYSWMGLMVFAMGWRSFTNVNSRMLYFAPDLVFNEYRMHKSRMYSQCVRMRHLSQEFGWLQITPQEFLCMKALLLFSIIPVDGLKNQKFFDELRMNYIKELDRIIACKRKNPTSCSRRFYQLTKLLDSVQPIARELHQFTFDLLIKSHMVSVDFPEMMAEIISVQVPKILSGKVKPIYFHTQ

CYP3A4 = CYP3A4 (Homo sapiens, UniProt P08684); test: Inhibition of human recombinant CYP3A4 using dibenzylfluorescein as substrate at 10 uM preincubated for 20 mins prior to enzyme/substrate addition measured after 20 mins by fluorometric assay relative to control; type: ADME; conditions: recombinant CYP3A4, probe dibenzylfluorescein
Chain of CYP3A4 (P08684 whole entry): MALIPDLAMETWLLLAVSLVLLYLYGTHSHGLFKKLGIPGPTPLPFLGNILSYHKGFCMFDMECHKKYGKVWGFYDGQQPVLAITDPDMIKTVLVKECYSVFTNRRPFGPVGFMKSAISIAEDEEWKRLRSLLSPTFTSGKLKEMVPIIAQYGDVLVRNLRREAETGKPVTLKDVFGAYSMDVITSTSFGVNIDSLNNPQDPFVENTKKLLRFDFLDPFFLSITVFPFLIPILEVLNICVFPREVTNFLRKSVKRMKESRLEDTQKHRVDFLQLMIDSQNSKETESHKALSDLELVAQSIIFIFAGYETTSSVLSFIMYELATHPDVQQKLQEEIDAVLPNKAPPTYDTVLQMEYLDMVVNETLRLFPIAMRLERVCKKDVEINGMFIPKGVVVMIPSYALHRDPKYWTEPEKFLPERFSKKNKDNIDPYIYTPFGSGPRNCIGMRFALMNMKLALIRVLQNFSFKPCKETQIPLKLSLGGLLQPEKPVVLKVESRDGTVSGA
How it was run: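 Vivid fluorometric kit. Compounds were in acetonitrile, with an acetonitrile vehicle control. NADP-regenerating system (1.0 mM NADP+, 3.3 mM glucose-6-phosphate, 3.3 mM MgCl2, 0.4 U/mL G6PDH in 10 mM KPO4, pH 8.0) was preincubated with compound at 37 °C for 20 min. Then 0.5 pmol recombinant human CYP3A4 plus dibenzylfluorescein was added, 20 min, and the reaction was stopped. Background had enzyme/substrate added after the stop. Fluorescein read at ex 485/em 530 nm.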

[1] = Cmax in Sprague-Dawley rat at 2.5 mg/kg, po; type: ADME, organism-based; parameters: dose 2.5 mg/kg, route oral; conditions: in vivo
How it was run: (§1)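 Male Sprague-Dawley rats, n = 3 per route, were given 2.5 mg/kg by either intravenous or oral dosing. Plasma concentration–time profiles were followed, and PK parameters were derived from them, with AUC taken over 0–72 h and also to infinity.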

[2] = Metabolic stability in rat liver microsomes assessed as compound remaining at […] after 1 hr; type: ADME, Microsome; conditions: read-out: Stability
[3] = AUC (0 to 72 hrs) in Sprague-Dawley rat at 2.5 mg/kg, iv; type: ADME, organism-based; parameters: time < 72 hr, dose 2.5 mg/kg, route intravenous; conditions: plasma; how it was run: as §1
[4] = Mean residence time in Sprague-Dawley rat at 2.5 mg/kg, iv; type: ADME, organism-based; parameters: dose 2.5 mg/kg, route intravenous; conditions: in vivo; how it was run: as §1
[5] = Tmax in Sprague-Dawley rat at 2.5 mg/kg, po; type: ADME, organism-based; parameters: dose 2.5 mg/kg, route oral; conditions: in vivo; how it was run: as §1
[6] = Mean residence time in Sprague-Dawley rat at 2.5 mg/kg, po; type: ADME, organism-based; parameters: dose 2.5 mg/kg, route oral; conditions: in vivo; how it was run: as §1
[7] = Elimination half life in Sprague-Dawley rat at 2.5 mg/kg, iv; type: ADME, organism-based; parameters: dose 2.5 mg/kg, route intravenous; conditions: in vivo, read-out: beta t1/2 (converted); how it was run: as §1
[8] = Elimination half life in Sprague-Dawley rat at 2.5 mg/kg, po; type: ADME, organism-based; parameters: dose 2.5 mg/kg, route oral; conditions: in vivo, read-out: beta t1/2 (converted); how it was run: as §1
[9] = Volume of distribution at steady state in Sprague-Dawley rat at 2.5 mg/kg, iv; type: ADME, organism-based; parameters: dose 2.5 mg/kg, route intravenous; conditions: in vivo, read-out: Vdss; how it was run: as §1
[10] = AUC (0 to infinity) in Sprague-Dawley rat at 2.5 mg/kg, po; type: ADME, organism-based; parameters: time infinity, dose 2.5 mg/kg, route oral; conditions: plasma; how it was run: as §1
[11] = Permeability of the compound at pH 7.4 at 500 uM after 16 hrs by PAMPA; type: ADME; conditions: pH 7.4, 16 h
How it was run: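 PAMPA: the donor solution was diluted from a 1 mM DMSO stock into system buffer at pH 7.4. Lipid solution was applied to each filter membrane, and the receiver side held acceptor sink buffer. The plates were incubated 16 h at room temperature. Donor and receiver sides were analysed by UV spectrometry, and donor initial concentration was also measured.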

[12] = AUC (0 to infinity) in Sprague-Dawley rat at 2.5 mg/kg, iv; type: ADME, organism-based; parameters: time infinity, dose 2.5 mg/kg, route intravenous; conditions: plasma; how it was run: as §1
[13] = Octanol-water partition coefficient, log P of the compound by pH-metric method; type: physicochemical
[14] = AUC (0 to 72 hrs) in Sprague-Dawley rat at 2.5 mg/kg, po; type: ADME, organism-based; parameters: time < 72 hr, dose 2.5 mg/kg, route oral; conditions: plasma; how it was run: as §1
[15] = Blood clearance in Sprague-Dawley rat at 2.5 mg/kg, iv; type: ADME, organism-based; parameters: dose 2.5 mg/kg, route intravenous; how it was run: as §1
[16] = Oral bioavailability in Sprague-Dawley rat at 2.5 mg/kg; type: ADME, organism-based; conditions: in vivo; how it was run: as §1
CYP2D6 = CYP2D6 (Homo sapiens, UniProt P10635); test: Inhibition of CYP2D6 (unknown origin) at 10 uM relative to control; type: ADME
Chain of CYP2D6 (P10635 whole entry): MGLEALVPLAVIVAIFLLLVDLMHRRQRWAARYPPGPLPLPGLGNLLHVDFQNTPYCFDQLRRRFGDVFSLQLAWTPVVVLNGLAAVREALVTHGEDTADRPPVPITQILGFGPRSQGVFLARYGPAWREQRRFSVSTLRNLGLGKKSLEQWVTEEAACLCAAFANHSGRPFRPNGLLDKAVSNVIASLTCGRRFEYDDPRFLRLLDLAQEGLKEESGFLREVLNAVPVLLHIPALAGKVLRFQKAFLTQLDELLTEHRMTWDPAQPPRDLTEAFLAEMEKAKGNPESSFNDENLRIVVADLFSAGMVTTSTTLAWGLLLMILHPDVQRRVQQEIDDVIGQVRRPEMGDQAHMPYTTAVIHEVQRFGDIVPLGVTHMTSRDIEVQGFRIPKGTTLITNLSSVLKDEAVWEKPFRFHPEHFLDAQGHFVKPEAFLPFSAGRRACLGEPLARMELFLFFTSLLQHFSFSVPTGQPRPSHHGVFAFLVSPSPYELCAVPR

`CCS(=O)(=O)Nc1cccc(-c2cc(=O)n(-c3ccc(C#N)cc3)nc2C)c1` showed an IC50 (LNCaP) of 39 µM and an IC50 (Androgen receptor) of 6.26 µM.
In the case of `CCS(=O)(=O)Nc1cccc(-c2cc(=O)n(-c3ccc(Cl)c(Cl)c3)nc2C)c1`, the inhibition at 20 min, 10 µM (CYP3A4) is reported as 6.7%, the Cmax [1] is reported as 767 ng/mL and the remaining at 1 h [2] is reported as > 99%. For the same compound, the AUC(0-t) at 72 h [3] was 27500 ng·h/mL, the MRT [4] was 26.9 h and the Tmax [5] was 10.3 h. For the same compound, the MRT [6] was 34.9 h, the half-life [7] was 1150 min and the IC50 (LNCaP) was 11.6 µM. It also gave a half-life [8] of 1300 min, a Vd [9] of 2.25 L/kg and an AUC(0-inf) [10] of 30500 ng·h/mL. For the same compound, the permeability [11] was “permeable”, the AUC(0-inf) [12] was 29800 ng·h/mL and the IC50 (Androgen receptor) was 2.65 µM. For the same compound, the logP [13] was 3.82, the AUC(0-t) at 72 h [14] was 26800 ng·h/mL and the clearance [15] was 1.41 mL/min/kg. For the same compound, the bioavailability [16] was 102% and the inhibition at 10 µM (CYP2D6) was 0%.
Compound `CCS(=O)(=O)Nc1cccc(-c2cc(=O)n(-c3cc(Cl)cc(Cl)c3)nc2C)c1` has an IC50 (LNCaP) of 22.9 µM and an IC50 (Androgen receptor) of 13.2 µM.
With `CCS(=O)(=O)Nc1cccc(-c2cc(=O)n(-c3ccc(F)c(Cl)c3)nc2C)c1` the IC50 (LNCaP) was 26.7 µM and the IC50 (Androgen receptor) was 5.07 µM.
`CCS(=O)(=O)Nc1cccc(-c2cc(=O)n(-c3ccc4ccccc4c3)nc2C)c1` gave an IC50 (LNCaP) of 18.3 µM and an IC50 (Androgen receptor) of 9.76 µM.
For `CC(O)(CS(=O)(=O)c1ccc(F)cc1)C(=O)Nc1ccc(C#N)c(C(F)(F)F)c1` (centres undefined) [BICALUTAMIDE], the IC50 (LNCaP) was 23.8 µM.
